Series [1] can be described thus: folding enthalpy; higher = less favourable; fluorescence melt of hairpins on a sequencing array, two-state fit. The conditions noted are these: sodium 0.088 M. The method, boiled down: (§1)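 Folding enthalpy and melting temperature were estimated with bootstrapped two-state fits and combined across four replicates by inverse-variance weighting, with fitted temperatures raised by 9.35 °C to match UV melts. The data were Cy3 fluorescence of library hairpins, with annealed Cy3 and quencher oligos, on a sequenced MiSeq flow cell in 50 mM Na-HEPES pH 8.0, 25 mM NaCl, imaged in 2.5 °C steps up to 60 °C and normalised to pre-quench Cy3 and control constructs.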

The nature of series [2]: melting temperature; fluorescence melt of hairpins on a sequencing array, two-state fit, raised by 9.35 °C to match UV melts. The conditions noted are these: sodium 0.088 M. The method, boiled down: as §1

As for GCAATCGGAAACGATTGC (((((((....))))))), the folding enthalpy in series [1] was -41.9 kcal/mol. Besides, the Tm in series [2] was determined as 69.2 °C.
For GCAATGCGAAAGCAATGC (((.(((....))).))) the same measures were -40 kcal/mol and 56.5 °C.
For GCAATGCGAAAGCACAGC ((..(((....)))..)) the same measures were -14.9 kcal/mol and 34.3 °C.
In the same order, the values of GCAATGCGAAAGCAGAGC ((..(((....)))..)) are -19.5 kcal/mol and 55 °C.
As for GCAATGCGAAAGCCTAGC ((.(.((....)).).)), the folding enthalpy in series [1] is -11.2 kcal/mol. Further, the Tm in series [2] amounted to 26.8 °C.
For GCAATGCGAAAGCCTGGC ((.(.((....)).).)) the same measures were -13.8 kcal/mol and 34.2 °C.
With GCAATGCGAAAGCGATGC (((..((....))..))), in series [1], the folding enthalpy was -20.6 kcal/mol. Moreover, the Tm in series [2] amounted to 53 °C.
Turning to GCAATGGCGAAAGCCTGC (((..(((....)))))), the folding enthalpy in series [1] is -14.1 kcal/mol. For the same sequence, in series [2], the Tm amounted to 50.5 °C.
For GCAATGGGAAACCGTTGC ((((.((....)).)))), in series [1], the folding enthalpy was -43.3 kcal/mol. Also, the Tm in series [2] is 55 °C.
With GCAATGGGAAACTATTGC (((((.(....).))))), in series [1], the folding enthalpy was -33.5 kcal/mol. Besides, the Tm in series [2] was found to be 47 °C.
For GCAATGGGAAACTGTTGC ((((..(....)..)))) the same measures were -27.7 kcal/mol and 40.4 °C.
For GCAATTGCGAAAGCATGC (((..(((....)))))), the folding enthalpy in series [1] was -14.9 kcal/mol. Moreover, the Tm in series [2] was found to be 40.2 °C.
In the same order, the values of GCAATTGGAAACAGTTGC ((((.((....)).)))) are -33.3 kcal/mol and 47 °C.
For GCAATTGGAAACGATTGC (((((.(....).))))) the same measures were -37.4 kcal/mol and 48.4 °C.
In the same order, the values of GCACAACCGAAAGGTTGC (((..(((....)))))) are -8.1 kcal/mol and 37.8 °C.
On to GCACACGAAAGTGCCTGC ((((((....)))..))), for which the folding enthalpy in series [1] was -13.2 kcal/mol. For the same sequence, the Tm in series [2] turned out to be 34.7 °C.
For GCACACGAAAGTGCTGC ((((((....))).))) the same measures were -34 kcal/mol and 54.7 °C.
For GCACACGAAAGTGGATGC ((((((....)))..))) the same measures were -17.9 kcal/mol and 45.6 °C.
In the same order, the values of GCACACGGAAACACGTGC ((((..(....)..)))) are -22.5 kcal/mol and 40.2 °C.
Turning to GCACACGGAAACATGTGC (((((.(....).))))), the folding enthalpy in series [1] was -35.2 kcal/mol. Moreover, in series [2], the Tm was 47.4 °C.
For GCACACGGAAACGTGCAC (..((((....))))..) the same measures were -9.99 kcal/mol and 33.2 °C.
For GCACAGCGAAAGCAGCGC ((.(.((....)).).)) the same measures were -19.4 kcal/mol and 53.6 °C.
In the same order, the values of GCACAGCGAAAGCGGAGC ((.(.((....)).).)) are -25.9 kcal/mol and 61.6 °C.
With GCACAGCGAAAGCGTTGC (((..((....))..))), the folding enthalpy in series [1] is -15.5 kcal/mol. Further, the Tm in series [2] was determined as 48.2 °C.
In the same order, the values of GCACAGCGAAAGCTACGC ((..(((....)))..)) are -16.7 kcal/mol and 42 °C.
For GCACAGGGAAACCCATGC (((..((....))..))) the same measures were -17.6 kcal/mol and 32 °C.
In the same order, the values of GCACATGCGAAAGCATGC (((..(((....)))))) are -7.24 kcal/mol and 40.4 °C.
In the case of GCACATGGAAACGTGTGC (((((.(....).))))), in series [1], the folding enthalpy is -45.2 kcal/mol. For the same sequence, the Tm in series [2] was 55.5 °C.
In the same order, the values of GCACCACCGAAAGGTTGC (((..(((....)))))) are -15.9 kcal/mol and 39.5 °C.
On to GCACCAGGAAACCGGTAC (.(((.(....).))).), for which the folding enthalpy in series [1] was -8.98 kcal/mol. Moreover, the Tm in series [2] amounted to 22.2 °C.
In the same order, the values of GCACCAGGAAACTGGCAC (..((((....))))..) are -11.6 kcal/mol and 23.9 °C.
In the same order, the values of GCACCCCGAAAGGGCTGC (((.(((....))).))) are -24.9 kcal/mol and 50 °C.
For GCACCCGAAAGGGAATGC ((((((....)))..))) the same measures were -20.1 kcal/mol and 45.3 °C.
For GCACCCGAAAGGGCATGC ((((((....)))..))), the folding enthalpy in series [1] is -15 kcal/mol. In series [2], the Tm was found to be 41 °C.
With GCACCCGAAAGGGTTTGC ((((((....)))..))), the folding enthalpy in series [1] is -13.2 kcal/mol. Moreover, in series [2], the Tm was 41.6 °C.
For GCACCCGCGAAAGCGTGC (((..(((....)))))) the same measures were -14.5 kcal/mol and 42.6 °C.

The values are drawn from the array DNA melting data of Ke et al. (doi:10.1101/2024.01.08.574731).
